Assay results as given in ChEMBL document CHEMBL1828548, “Synthesis and pharmacological evaluations of novel 2H-benzo[b][1,4]oxazin-3(4H)-one derivatives as a new class of anti-cancer agents” (2011).

Key:
Assay type in all cases: functional
MV4-11 [1] = assay: Cytotoxicity against human MV4-11 cells assessed as cell viability at 1 uM after 3 days by colorimetric MTT assay; conditions: MV4-11, 72 h, read-out: Activity
Procedure, shortened: (§1)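 MV4-11 leukemia cells from ATCC, grown as recommended, were plated at 40,000 cells/well immediately before treatment. They were cultured 3 days in 5% FBS medium with compound from 20 mM DMSO stocks diluted in RPMI (final ≤20 µM, 0.1% v/v DMSO). MTT (0.5 mg/mL, 4 h) was followed by SDS/HCl solubilization and absorbance at 595 nm. Percent viability is relative to DMSO-treated controls; run twice in triplicate.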

A549 [2] = assay: Cytotoxicity against human A549 cells assessed as cell viability at 1 uM after 3 days by colorimetric MTT assay; conditions: A549, 72 h, read-out: Activity
Procedure, shortened: (§2)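 A549 and DLD-1 cells from ATCC, grown as recommended, were seeded at 5000 cells/well the day before dosing. They were exposed for 3 days in medium with 5% FBS to compound diluted from 20 mM DMSO stocks (final up to 20 µM, 0.1% v/v DMSO). Cells then received 0.5 mg/mL MTT for 4 h, formazan was dissolved in 10% SDS/10 mM HCl, and A595 was read. Viability is % of 0.1% DMSO control; two experiments, triplicate points.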

MV4-11 [3] = assay: Cytotoxicity against human MV4-11 cells assessed as cell viability at 20 uM after 3 days by colorimetric MTT assay; conditions: MV4-11, 72 h, read-out: Activity; procedure, shortened: as §1
A549 [4] = assay: Cytotoxicity against human A549 cells assessed as cell viability at 20 uM after 3 days by colorimetric MTT assay; conditions: A549, 72 h, read-out: Activity; procedure, shortened: as §2
DLD-1 [5] = assay: Cytotoxicity against human DLD1 cells assessed as cell viability at 20 uM after 3 days by colorimetric MTT assay; conditions: DLD-1, 72 h, read-out: Activity; procedure, shortened: as §2
DLD-1 [6] = assay: Cytotoxicity against human DLD1 cells assessed as cell viability at 1 uM after 3 days by colorimetric MTT assay; conditions: DLD-1, 72 h, read-out: Activity; procedure, shortened: as §2
A549 [7] = assay: Cytotoxicity against human A549 cells assessed as cell viability at 10 uM after 3 days by colorimetric MTT assay; conditions: A549, 72 h, read-out: Activity; procedure, shortened: as §2
MV4-11 [8] = assay: Cytotoxicity against human MV4-11 cells assessed as cell viability at 10 uM after 3 days by colorimetric MTT assay; conditions: MV4-11, 72 h, read-out: Activity; procedure, shortened: as §1
DLD-1 [9] = assay: Cytotoxicity against human DLD1 cells assessed as cell viability at 10 uM after 3 days by colorimetric MTT assay; conditions: DLD-1, 72 h, read-out: Activity; procedure, shortened: as §2

Compound	viability at 1 µM (MV4-11 [1]) [%]	viability at 1 µM (A549 [2]) [%]	viability at 20 µM (MV4-11 [3]) [%]	viability at 20 µM (A549 [4]) [%]	viability at 20 µM (DLD-1 [5]) [%]	viability at 1 µM (DLD-1 [6]) [%]	viability at 10 µM (A549 [7]) [%]	viability at 10 µM (MV4-11 [8]) [%]	viability at 10 µM (DLD-1 [9]) [%]
O=C1COc2ccc(-c3[nH]c(-c4ccccc4)nc3-c3ccccc3)cc2N1	105	95.6	7.6	58.5	47.3	98.2	–	–	–
O=C1COc2ccc(-c3[nH]c(-c4ccc(Cl)cc4Cl)nc3-c3ccccc3)cc2N1	109	97.4	41.1	68.3	61.9	97.8	–	–	–
O=C1COc2ccc(-c3[nH]c(-c4ccc(F)cc4)nc3-c3ccccc3)cc2N1	108	97.1	1.1	37.5	29.5	94.8	–	–	–
COc1ccc(-c2nc(-c3ccccc3)c(-c3ccc4c(c3)NC(=O)CO4)[nH]2)cc1	108	101	1.2	38.1	19.1	96	–	–	–
O=C1COc2ccc(-c3[nH]c(-c4c[nH]c5ncccc45)nc3-c3ccccc3)cc2N1	111	100	8.9	86.8	53.5	97.7	–	–	–
O=C1COc2ccc(-c3[nH]c(-c4ccc(C(F)(F)F)cc4)nc3-c3ccccc3)cc2N1	111	103	0.6	21.7	12.1	95	–	–	–
O=C1COc2ccc(-c3nn(-c4ccccc4)cc3-c3ccccc3)cc2N1	117	92.2	97.9	59.7	47.7	77	–	–	–
Cc1ccccc1-n1cc(-c2ccccc2)c(-c2ccc3c(c2)NC(=O)CO3)n1	99.4	94.8	54.2	85.3	62.9	92.2	–	–	–
O=C1COc2ccc(-c3nn(-c4ccc(Br)cc4)cc3-c3ccccc3)cc2N1	108	81.5	91.5	58.8	54.2	66.4	–	–	–
O=C1COc2ccc(-c3nn(-c4ccc(Cl)cc4)cc3-c3ccccc3)cc2N1	108	84.4	91.9	52.4	47.1	61.9	–	–	–
O=C1COc2ccc(-c3nn(-c4ccc(F)cc4)cc3-c3ccccc3)cc2N1	107	78.2	92.6	56.4	45.2	64.4	–	–	–
O=C1COc2ccc(-c3nn(-c4cc(Cl)cc(Cl)c4)cc3-c3ccccc3)cc2N1	105	93.1	50.5	70.2	52.2	90.3	–	–	–
COc1ccc(-n2cc(-c3ccccc3)c(-c3ccc4c(c3)NC(=O)CO4)n2)cc1	106	95.6	59.9	42.6	35.6	92.2	–	–	–
C#Cc1cccc(Nc2ncnc3cc(OCCOC)c(OCCOC)cc23)c1 [ERLOTINIB]	98.3	83	–	–	–	85.7	68.5	16.8	55.4
COc1cc2ncnc(Nc3ccc(F)c(Cl)c3)c2cc1OCCCN1CCOCC1 [GEFITINIB]	92.4	84.4	–	–	–	87	61.5	7	65.7
Cc1ccc(NC(=O)c2ccc(CN3CCN(C)CC3)cc2)cc1Nc1nccc(-c2cccnc2)n1 [IMATINIB]	105	108	–	–	–	89.9	98.6	82	91.5
CNC(=O)c1cc(Oc2ccc(NC(=O)Nc3ccc(Cl)c(C(F)(F)F)c3)cc2)ccn1 [SORAFENIB]	1.6	103	–	–	–	93.4	28.6	0.7	28
CCN(CC)CCNC(=O)c1c(C)[nH]c(/C=C2\C(=O)Nc3ccc(F)cc32)c1C [SUNITINIB]	1.4	102	–	–	–	92.9	37.4	0.5	52.7
COc1cc2/c(=N/c3ccc(Br)cc3F)nc[nH]c2cc1OCC1CCN(C)CC1 [VANDETANIB]	84.1	88.7	–	–	–	88.6	41.7	1.6	37.9
